Apaf1 inhib – inhibitors of human Apaf-1 apoptosome; O14727; AID 489030; 330,000 tested, 0.71% active; reconstituted apoptosome caspase-3 activity, DEVD-Rh110 fluorescence; inhibition, % at 20 µM; active = inhibition of at least 40% at 20 µM;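 also: plate controls were DMSO wells for no effect and DEVD-CHO caspase inhibitor wells for full effect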
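Medium: Hepes buffer, pH 7.5 / System: biochemical Apaf-1 apoptosome reconstitution / Measured by: Rh110 fluorescence, excitation 480 nm, emission 540 nm / Times: compound with Apaf-1, dATP, procaspase-3 30 min, then 50 min reaction, room temperature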
SENP8 block-1 – SENP8 protease inhibition; Q96LD8; purified SENP8, Z-RLRGG-aminoluciferin cleavage, luminescence; inhibition, % at 10 µM; 330,000 tested, 1.2% active; AID 2540; in the data active = inhibition above about 50%
SENP6 block – inhibitors of human SENP6 protease | Recombinant SENP6 catalytic domain, aminoluciferin luminescence | inhibition, % at 10 µM | 330,000 tested, 1.8% active | AID 2599;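 active = inhibition above about 50% at the single tested dose, limit read from the data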;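 also: plate controls were DMSO wells with enzyme for no effect and DMSO wells lacking enzyme for full effect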
SENP1 FRET inh – blocks the human SENP1 SUMO protease catalytic domain; AID 624204; recombinant SENP1 catalytic domain, CyPet-SUMO1-YPet FRET cleavage; 360,000 tested, 0.21% active; inhibition, % at 10 µM; Q9P0U3;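 active = inhibition at least 30% at 10 µM, raw YFP signal under a set limit, fluorescence ratio 0.5 to 1.5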;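 also: 0% = enzyme with DMSO and 100% = no enzyme wells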
Target sequence (Q9P0U3 419-644 limits assumed): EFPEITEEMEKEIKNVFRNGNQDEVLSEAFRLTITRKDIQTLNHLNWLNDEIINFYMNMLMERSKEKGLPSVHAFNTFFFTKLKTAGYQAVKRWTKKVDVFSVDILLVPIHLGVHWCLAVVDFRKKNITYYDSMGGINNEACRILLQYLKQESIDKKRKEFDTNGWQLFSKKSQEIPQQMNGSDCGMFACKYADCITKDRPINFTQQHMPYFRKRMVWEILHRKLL
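Assay system – human recombinant His6-tagged SENP1 catalytic domain enzyme · Input – SENP1 enzyme, 20 pM final · Buffer or medium – Tris pH 8 buffer plus EDTA, NaCl, BME, BSA, NP40, catalase · Schedule – 50 min reaction at room temperature · Technique – FRET read of cyan and yellow fluorescence · Control set – no-enzyme wells low, DMSO-plus-enzyme wells high control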
SENP7 block – inhibitors of human SENP7 protease; Q9BQF6; recombinant SENP7, Z-RLRGG-aminoluciferin luminescence, 40 min; inhibition, % at 5 µM; 330,000 tested, 1.5% active; AID 434973;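 active = inhibition above about 50% at the single test dose, limit read from the data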;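 also: plate controls were DMSO with enzyme for no effect and no enzyme buffer wells for full effect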
SENP8 block-2 – inhibitors of human SENP8 protease; Q96LD8; recombinant SENP8, Nedd8 substrate fluorescence; inhibition, % at 20 µM; 360,000 tested, 0.64% active; in the data active = inhibition mostly above about 40%, no sharp cut-off; inactive = mostly below about 27%
SENP8 conf-1 – human SENP8 inhibition, confirmed; shares compounds with SENP7 block; Recombinant SENP8, Z-RLRGG-aminoluciferin luminescence, 60 min; inhibition, % at 12.5 µM; 6,200 tested, 40% active;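 active = mean inhibition across replicates above about 50%, limit read from the data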
SENP6 conf – human SENP6 inhibition, confirmed; recombinant SENP6, Z-RLRGG-aminoluciferin luminescence; shares compounds with SENP7 block; inhibition, % at 12.5 µM; 6,200 tested, 58% active
SENP7 confirm – confirmation of human SENP7 protease inhibitors. recombinant SENP7, Z-RLRGG-aminoluciferin luminescence, 40 min. AID 488917. inhibition, % at 12.5 µM. shares compounds with SENP7 block. 6,200 tested, 69% active
Casp3 select – selectivity test for SENP inhibitors: human caspase-3 inhibition; shares compounds with SENP7 block; purified caspase-3, Z-DEVD-aminoluciferin luminescence, 60 min; inhibition, % at 12.5 µM; 6,200 tested, 60% active; AID 488918;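 active = mean inhibition above about 50%, limit read from the data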;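 also: plate controls were enzyme with DMSO for no effect and wells without caspase-3 for full effect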
Target sequence (P42574 28-227 limits assumed): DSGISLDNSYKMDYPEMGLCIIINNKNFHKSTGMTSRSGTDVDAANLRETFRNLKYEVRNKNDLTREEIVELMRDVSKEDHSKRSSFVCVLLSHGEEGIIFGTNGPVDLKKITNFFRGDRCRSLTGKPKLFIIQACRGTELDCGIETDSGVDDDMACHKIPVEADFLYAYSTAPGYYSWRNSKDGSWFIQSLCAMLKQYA
Luc interf – luminescence interference (SENP counter-screen). shares compounds with SENP7 block. Pre-incubated SENP8/Z-RLRGG-aminoluciferin, luciferase luminescence interference. inhibition, % at 12.5 µM. 6,200 tested, 39% active. AID 488919;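 active = mean inhibition above about 50% when retested at one dose, limit read from the data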;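 also: plate controls were DMSO wells with completed reaction for no effect and substrate without enzyme for full effect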
Apaf-1 inh conf – Apaf-1 inhibition, single-dose confirmed; shares compounds with Apaf1 inhib; 1,800 tested, 25% active; inhibition, % at 20 µM; reconstituted apoptosome, caspase-3 DEVD-Rh110 fluorescence;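 active = mean inhibition of at least 40% at 20 µM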;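 also: plate controls were DMSO wells for no effect and DEVD-CHO caspase inhibitor control wells for full effect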
Rh110 quench – counter-screen for Apaf-1 inhibitors: fluorescence interference; Rh110 fluorescence interference, quenched caspase reaction; shares compounds with Apaf1 inhib; 1,800 tested, under 10 active; activation (fluorescence interference), % at 20 µM;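 active = signal rise of 40% or more at 20 µM, treated as a fluorescence artifact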
Apaf1 inh interf – shows fluorescence interference in the Apaf-1 inhibitor assay format. shares compounds with Apaf1 inhib. 460 tested, under 10 active. IC50, µM. fluorescence interference counterscreen, Apaf-1 assay format; call rule not given here
SENP8 conf-2 – SENP8 (human) inhibition, single concentration confirmation | inhibition, % at 25 µM | 1,400 tested, 15% active | shares compounds with SENP8 block-2 | purified SENP8, Nedd8-AMC/pro-Nedd8 cleavage fluorescence, 30 min; in the data active = inhibition mostly above about 39%, no sharp cut-off; inactive = mostly below about 34%
The depositor's hits bear a star; . = not tested or not shown. An excerpt weighted towards active compounds, which were near 2.9% of everything screened.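 The calls were made as follows, unless noted: active = mean inhibition above about 50% in the one-dose retest (limit read from the data); inactive = the rest.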

SMILES	Apaf1 inhib	SENP8 block-1	SENP6 block	SENP1 FRET inh	SENP7 block	SENP8 block-2	SENP8 conf-1	SENP6 conf	SENP7 confirm	Casp3 select	Luc interf	SENP8 conf-2	others
CC(=O)Nc1ccc(S(=O)(=O)/N=C2\C(=O)c3ccccc3C([O-])=C2n2cc[n+](-c3ccccn3)c2)cc1	84*	53*	77*	-24	36	56*	70*	88*	61*	54*	4	.	Apaf-1 inh conf=76*;Rh110 quench=3;Apaf1 inh interf=>100
O=c1cc(-c2ccccc2)[nH]c2ccccc12	13	-9	0	0	-3	-17	.	.	.	.	.	.
Cn1c(=O)c2cc(NCc3ccccc3)nnc2n(C)c1=O	94*	80*	81*	-25	5	-83	-3	-2	-5	-4	-8	.	Apaf-1 inh conf=7;Rh110 quench=0
COc1ccc2c(c1)Cc1sc(NC(C)=O)nc1-2	73*	73*	81*	-2	62*	67*	-8	52*	76*	54*	29	66*	Apaf-1 inh conf=16;Rh110 quench=-4
COc1cccc(/C=C2/Sc3ccc(C(=O)NCCN4CCCCCC4)cc3NC2=O)c1	40	-10	-20	-16	8	-34	.	.	.	.	.	.	Apaf-1 inh conf=32;Rh110 quench=4
Cc1[nH]n(-c2ccc([N+](=O)[O-])cc2)c(=O)c1/C=N/N1CCOCC1	44*	44	78*	1	58*	32	-8	-5	17	36	40	.	Apaf-1 inh conf=0;Rh110 quench=-2
CC1CCCC(NC(=O)COC(=O)c2ccc([N+](=O)[O-])s2)C1C (stereo unspecified)	41*	63*	65*	1	32	34	9	51*	4	-2	-11	.	Apaf-1 inh conf=31;Rh110 quench=5
CCNC(=O)/C=C/c1ccccc1[N+](=O)[O-]	-20	2	4	2	4	26	.	.	.	.	.	.
CCN(CC)CCNC(CC(=O)Nc1ccc(Cl)cc1Cl)C(=O)O (stereo unspecified)	-10	-7	-31	0	13	26	.	.	.	.	.	.
Cc1cc(N/N=C/c2ccccc2Br)nc2ccccc12	13	-17	-1	-2	-9	-98	.	.	.	.	.	.
CN(C)c1ccc(NC(=O)Oc2ccccc2)cc1	48*	36	75*	1	4	44*	64*	61*	85*	81*	46	10	Apaf-1 inh conf=11;Rh110 quench=3
COc1cc(/C=C2/C(=O)N(c3cccc(Br)c3)N=C2C)cc(OC)c1O	82*	2	-14	19	54*	61*	8	16	7	4	6	.	Apaf-1 inh conf=18;Rh110 quench=-1
O=C1Cc2ccccc2C(=O)N1c1ccccc1	15	17	54*	-26	18	53*	5	10	8	15	6	4
CC1(C(=O)NS(=O)(=O)c2ccc(Br)cc2)CCN1C(=O)C1CCCCC1 (stereo unspecified)	.	.	.	5	.	12	.	.	.	.	.	.
